Results: ChEMBL document CHEMBL1157613, “Salicylic acid based small molecule inhibitor for the oncogenic Src homology-2 domain containing protein tyrosine phosphatase-2 (SHP2)” (J Med Chem, 2010)
pIC50: −log10 of the molar value. Active and inactive are the calls of the source. No cut-off for these calls is given here.

Experiments:
[1] = target: Tyrosine-protein phosphatase non-receptor type 6 (Homo sapiens, UniProt P29350); assay: Inhibition of SHP1 expressed in Escherichia coli assessed as inhibition of p-nitrophenyl phosphate hydrolysis at pH 7 by spectrophotometry
Tyrosine-protein phosphatase non-receptor type 6, sequence (P29350 whole entry): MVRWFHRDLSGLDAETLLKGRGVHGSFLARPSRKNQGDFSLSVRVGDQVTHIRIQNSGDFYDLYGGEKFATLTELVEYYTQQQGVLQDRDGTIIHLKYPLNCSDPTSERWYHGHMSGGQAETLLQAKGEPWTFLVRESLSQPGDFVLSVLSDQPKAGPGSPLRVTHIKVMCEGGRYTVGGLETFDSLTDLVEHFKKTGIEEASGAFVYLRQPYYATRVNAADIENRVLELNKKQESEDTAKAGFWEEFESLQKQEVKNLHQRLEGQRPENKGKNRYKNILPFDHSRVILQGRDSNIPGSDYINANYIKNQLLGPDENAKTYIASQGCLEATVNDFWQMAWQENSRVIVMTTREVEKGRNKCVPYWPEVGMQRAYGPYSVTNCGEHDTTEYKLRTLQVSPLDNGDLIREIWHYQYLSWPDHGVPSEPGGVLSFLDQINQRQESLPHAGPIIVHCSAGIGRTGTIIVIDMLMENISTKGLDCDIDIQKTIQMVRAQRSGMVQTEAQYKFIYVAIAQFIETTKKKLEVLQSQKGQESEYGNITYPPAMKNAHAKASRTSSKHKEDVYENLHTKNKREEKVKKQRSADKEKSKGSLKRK

[2] = target: T1, Tyrosine-protein phosphatase non-receptor type 1 (Homo sapiens, UniProt P18031); assay: Inhibition of PTP1B expressed in Escherichia coli assessed as inhibition of p-nitrophenyl phosphate hydrolysis at pH 7 by spectrophotometry
T1 sequence (P18031 whole entry): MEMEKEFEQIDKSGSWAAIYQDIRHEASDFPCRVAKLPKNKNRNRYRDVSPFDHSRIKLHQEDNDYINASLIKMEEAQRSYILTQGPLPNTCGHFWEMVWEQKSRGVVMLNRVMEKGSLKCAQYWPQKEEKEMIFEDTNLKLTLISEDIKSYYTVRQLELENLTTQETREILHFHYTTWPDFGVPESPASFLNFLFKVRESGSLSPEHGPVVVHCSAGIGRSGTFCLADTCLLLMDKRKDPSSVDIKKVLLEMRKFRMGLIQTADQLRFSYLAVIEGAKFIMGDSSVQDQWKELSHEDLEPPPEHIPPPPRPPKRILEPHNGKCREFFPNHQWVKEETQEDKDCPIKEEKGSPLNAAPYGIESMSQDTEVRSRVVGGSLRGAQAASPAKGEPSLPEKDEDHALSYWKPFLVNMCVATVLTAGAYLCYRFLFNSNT

[3] = target: T2, Tyrosine-protein phosphatase non-receptor type 22 (Homo sapiens, UniProt Q9Y2R2); assay: Inhibition of Lyp expressed in Escherichia coli assessed as inhibition of p-nitrophenyl phosphate hydrolysis at pH 7 by spectrophotometry
T2 sequence (Q9Y2R2 whole entry): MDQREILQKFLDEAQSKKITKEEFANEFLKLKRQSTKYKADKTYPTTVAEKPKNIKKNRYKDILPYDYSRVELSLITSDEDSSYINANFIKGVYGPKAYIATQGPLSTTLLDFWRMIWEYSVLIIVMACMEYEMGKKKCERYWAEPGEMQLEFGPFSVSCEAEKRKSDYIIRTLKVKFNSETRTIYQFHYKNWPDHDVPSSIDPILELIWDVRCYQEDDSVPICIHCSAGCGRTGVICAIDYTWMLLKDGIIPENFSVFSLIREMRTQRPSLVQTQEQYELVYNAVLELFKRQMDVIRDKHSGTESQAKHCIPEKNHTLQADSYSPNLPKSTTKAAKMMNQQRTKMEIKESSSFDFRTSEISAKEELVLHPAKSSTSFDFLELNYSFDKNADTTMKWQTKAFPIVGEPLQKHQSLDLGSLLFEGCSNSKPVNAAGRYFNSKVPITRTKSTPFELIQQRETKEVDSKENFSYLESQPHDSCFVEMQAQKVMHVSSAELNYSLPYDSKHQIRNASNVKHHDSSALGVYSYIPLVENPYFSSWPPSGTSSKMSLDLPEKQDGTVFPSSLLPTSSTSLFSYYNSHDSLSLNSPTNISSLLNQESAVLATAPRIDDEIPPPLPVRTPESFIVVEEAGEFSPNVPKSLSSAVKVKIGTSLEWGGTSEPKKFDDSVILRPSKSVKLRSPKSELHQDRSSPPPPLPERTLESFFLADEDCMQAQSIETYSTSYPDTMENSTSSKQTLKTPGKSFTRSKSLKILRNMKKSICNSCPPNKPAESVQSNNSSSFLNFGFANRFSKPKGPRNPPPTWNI

[4] = target: Tyrosine-protein phosphatase non-receptor type 13 (Homo sapiens, UniProt Q12923); assay: Inhibition of FAP1 expressed in Escherichia coli assessed as inhibition of p-nitrophenyl phosphate hydrolysis at pH 7 by spectrophotometry
Tyrosine-protein phosphatase non-receptor type 13, sequence (Q12923 whole entry): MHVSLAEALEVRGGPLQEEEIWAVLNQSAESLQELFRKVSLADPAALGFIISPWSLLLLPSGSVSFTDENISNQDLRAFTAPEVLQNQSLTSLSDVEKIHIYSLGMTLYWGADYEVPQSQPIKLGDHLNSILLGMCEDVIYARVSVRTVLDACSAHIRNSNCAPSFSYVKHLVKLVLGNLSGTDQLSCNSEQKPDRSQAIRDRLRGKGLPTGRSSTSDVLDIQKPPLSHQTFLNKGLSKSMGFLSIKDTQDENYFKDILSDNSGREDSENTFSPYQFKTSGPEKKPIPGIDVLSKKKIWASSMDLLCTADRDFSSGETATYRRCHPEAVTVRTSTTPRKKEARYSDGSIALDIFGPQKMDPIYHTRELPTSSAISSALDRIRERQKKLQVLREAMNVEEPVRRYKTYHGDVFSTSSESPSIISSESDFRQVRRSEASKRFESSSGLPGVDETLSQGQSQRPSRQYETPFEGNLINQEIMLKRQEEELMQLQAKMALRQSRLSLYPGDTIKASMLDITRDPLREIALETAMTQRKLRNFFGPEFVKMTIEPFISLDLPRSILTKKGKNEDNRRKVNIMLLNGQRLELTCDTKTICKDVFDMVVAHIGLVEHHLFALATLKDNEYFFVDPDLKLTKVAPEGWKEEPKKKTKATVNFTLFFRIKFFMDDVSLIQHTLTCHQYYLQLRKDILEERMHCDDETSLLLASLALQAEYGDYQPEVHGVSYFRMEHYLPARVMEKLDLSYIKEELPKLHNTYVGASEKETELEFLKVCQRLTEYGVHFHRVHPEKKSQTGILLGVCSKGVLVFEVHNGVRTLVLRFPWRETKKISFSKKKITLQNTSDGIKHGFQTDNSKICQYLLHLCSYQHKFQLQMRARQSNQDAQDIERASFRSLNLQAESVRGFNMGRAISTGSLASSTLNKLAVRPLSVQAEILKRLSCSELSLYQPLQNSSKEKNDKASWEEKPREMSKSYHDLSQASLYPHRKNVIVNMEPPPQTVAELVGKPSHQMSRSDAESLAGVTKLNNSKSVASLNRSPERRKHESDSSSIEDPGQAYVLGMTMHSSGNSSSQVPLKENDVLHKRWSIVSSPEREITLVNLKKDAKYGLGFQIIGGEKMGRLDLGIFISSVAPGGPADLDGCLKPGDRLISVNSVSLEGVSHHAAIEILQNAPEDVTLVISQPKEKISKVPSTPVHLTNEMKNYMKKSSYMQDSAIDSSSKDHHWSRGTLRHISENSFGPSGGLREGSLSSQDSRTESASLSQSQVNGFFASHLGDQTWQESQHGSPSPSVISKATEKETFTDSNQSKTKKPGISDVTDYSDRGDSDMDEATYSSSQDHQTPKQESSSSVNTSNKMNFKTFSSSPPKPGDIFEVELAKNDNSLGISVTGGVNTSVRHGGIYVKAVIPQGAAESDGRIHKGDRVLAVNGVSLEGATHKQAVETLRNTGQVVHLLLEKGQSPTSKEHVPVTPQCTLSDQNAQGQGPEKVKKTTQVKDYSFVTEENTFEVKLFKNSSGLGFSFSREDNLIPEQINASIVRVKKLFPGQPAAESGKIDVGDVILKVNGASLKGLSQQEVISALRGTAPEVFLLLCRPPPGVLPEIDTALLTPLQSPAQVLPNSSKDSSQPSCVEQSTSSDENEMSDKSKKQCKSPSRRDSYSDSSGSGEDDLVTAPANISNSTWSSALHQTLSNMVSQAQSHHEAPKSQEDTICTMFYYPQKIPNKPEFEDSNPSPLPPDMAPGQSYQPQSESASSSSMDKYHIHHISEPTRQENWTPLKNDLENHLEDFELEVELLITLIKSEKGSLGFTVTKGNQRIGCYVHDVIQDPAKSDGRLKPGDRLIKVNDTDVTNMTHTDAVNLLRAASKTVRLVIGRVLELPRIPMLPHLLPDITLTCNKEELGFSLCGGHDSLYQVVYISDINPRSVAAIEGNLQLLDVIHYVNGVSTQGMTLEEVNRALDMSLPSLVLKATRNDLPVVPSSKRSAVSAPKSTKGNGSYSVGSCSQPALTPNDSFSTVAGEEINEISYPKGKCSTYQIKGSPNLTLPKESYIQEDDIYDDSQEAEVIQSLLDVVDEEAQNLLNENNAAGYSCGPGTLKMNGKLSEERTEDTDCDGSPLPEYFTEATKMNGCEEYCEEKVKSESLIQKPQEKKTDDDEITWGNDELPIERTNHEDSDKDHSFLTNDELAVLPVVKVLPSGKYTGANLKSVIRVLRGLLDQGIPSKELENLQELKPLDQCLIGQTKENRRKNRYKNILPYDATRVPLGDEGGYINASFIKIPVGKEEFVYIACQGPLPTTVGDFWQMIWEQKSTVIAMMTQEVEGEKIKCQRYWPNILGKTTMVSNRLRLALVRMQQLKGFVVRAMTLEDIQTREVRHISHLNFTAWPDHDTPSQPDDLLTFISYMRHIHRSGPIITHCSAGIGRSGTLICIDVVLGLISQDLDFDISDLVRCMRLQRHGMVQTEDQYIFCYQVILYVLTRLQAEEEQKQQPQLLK

[5] = target: Receptor-type tyrosine-protein phosphatase F (Homo sapiens, UniProt P10586); assay: Inhibition of LAR expressed in Escherichia coli assessed as inhibition of p-nitrophenyl phosphate hydrolysis at pH 7 by spectrophotometry
[6] = target: Receptor-type tyrosine-protein phosphatase alpha (Homo sapiens, UniProt P18433); assay: Inhibition of PTPalpha expressed in Escherichia coli assessed as inhibition of p-nitrophenyl phosphate hydrolysis at pH 7 by spectrophotometry
Receptor-type tyrosine-protein phosphatase alpha, sequence (P18433 whole entry): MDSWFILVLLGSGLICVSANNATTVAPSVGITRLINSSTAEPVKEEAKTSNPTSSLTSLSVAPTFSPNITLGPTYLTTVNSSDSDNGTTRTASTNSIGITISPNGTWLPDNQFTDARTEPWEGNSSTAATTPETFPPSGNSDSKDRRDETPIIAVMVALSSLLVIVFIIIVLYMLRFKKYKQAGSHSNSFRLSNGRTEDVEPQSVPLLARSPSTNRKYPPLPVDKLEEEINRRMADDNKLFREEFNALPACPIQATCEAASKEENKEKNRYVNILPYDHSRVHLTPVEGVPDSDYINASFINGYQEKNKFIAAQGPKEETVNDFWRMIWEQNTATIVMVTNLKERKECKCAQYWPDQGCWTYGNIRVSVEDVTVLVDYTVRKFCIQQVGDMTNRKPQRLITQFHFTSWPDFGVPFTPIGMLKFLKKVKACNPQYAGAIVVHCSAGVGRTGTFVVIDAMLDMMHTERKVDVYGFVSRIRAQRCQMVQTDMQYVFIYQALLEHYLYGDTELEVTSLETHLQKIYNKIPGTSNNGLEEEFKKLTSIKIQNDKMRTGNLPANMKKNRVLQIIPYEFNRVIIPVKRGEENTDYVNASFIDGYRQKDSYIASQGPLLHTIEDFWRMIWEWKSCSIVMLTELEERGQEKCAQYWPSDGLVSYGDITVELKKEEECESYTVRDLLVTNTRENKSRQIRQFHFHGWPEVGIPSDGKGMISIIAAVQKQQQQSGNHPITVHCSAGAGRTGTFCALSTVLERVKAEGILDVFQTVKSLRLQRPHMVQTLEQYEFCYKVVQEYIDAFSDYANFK

[7] = target: Dual specificity protein phosphatase 3 (Homo sapiens, UniProt P51452); assay: Inhibition of VHR expressed in Escherichia coli assessed as inhibition of p-nitrophenyl phosphate hydrolysis at pH 7 by spectrophotometry
Dual specificity protein phosphatase 3, sequence (P51452 whole entry): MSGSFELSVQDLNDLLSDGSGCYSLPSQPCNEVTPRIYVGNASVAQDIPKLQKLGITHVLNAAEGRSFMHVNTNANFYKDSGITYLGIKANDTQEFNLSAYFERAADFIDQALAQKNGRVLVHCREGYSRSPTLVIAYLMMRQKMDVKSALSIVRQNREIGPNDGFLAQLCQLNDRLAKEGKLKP

[8] = target: T3, Tyrosine-protein phosphatase non-receptor type 11 (Mus musculus) (UniProt P35235); assay: Inhibition of SHP2-dependent ERK1/2 activation in EGF-stimulated mouse NIH/3T3 cells assessed as phosphorylated ERK1/2 level at 10 uM treated for 3 hrs before EGF challenge measured after 5 to 15 mins of EGF stimulation by immunoblot analysis; format: cell-based; details: NIH3T3
T3 sequence (whole entry): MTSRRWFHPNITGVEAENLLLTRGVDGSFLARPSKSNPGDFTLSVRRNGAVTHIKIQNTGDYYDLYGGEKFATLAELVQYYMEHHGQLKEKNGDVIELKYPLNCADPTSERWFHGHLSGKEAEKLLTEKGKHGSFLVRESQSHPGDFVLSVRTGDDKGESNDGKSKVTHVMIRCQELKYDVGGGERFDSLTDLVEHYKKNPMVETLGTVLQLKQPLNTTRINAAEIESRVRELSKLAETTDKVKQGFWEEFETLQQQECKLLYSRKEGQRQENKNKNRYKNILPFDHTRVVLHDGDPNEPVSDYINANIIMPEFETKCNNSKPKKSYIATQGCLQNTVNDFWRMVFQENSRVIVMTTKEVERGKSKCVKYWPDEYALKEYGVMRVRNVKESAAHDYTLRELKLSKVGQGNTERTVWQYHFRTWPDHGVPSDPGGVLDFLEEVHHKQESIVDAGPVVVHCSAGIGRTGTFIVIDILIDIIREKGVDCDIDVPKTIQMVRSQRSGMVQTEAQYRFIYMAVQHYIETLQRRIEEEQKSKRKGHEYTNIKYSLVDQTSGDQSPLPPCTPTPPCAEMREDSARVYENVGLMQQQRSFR

[9] = species on record: Mus musculus; assay: Antiproliferative activity against GM-CSF-stimulated C57/BL6 mouse low density BM-MNC expressing SHP2 E76K mutant assessed as inhibition of hyperproliferation at 10 uM after 16 hrs by [3H]thymidine incorporation assay; format: functional; details: C57Bl/6
How it was run: (§1)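 Marrow low-density mononuclear cells from C57Bl/6 mice (Ficoll), prestimulated 24 h with SCF, G-CSF, Tpo (100 ng/mL), retrovirally transduced 48 h with wild-type SHP2, D61Y or E76K, EGFP-sorted. Starved 4 h in 0.2% BSA; 5 × 10^4 cells cultured 16 h in GM-CSF 0-1 ng/mL ± 10 μM compound, then pulsed with 1.0 μCi [3H]thymidine for 6-8 h; counts per minute; n = 3.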

[10] = species on record: Mus musculus; assay: Antiproliferative activity against GM-CSF-stimulated C57/BL6 mouse low density BM-MNC expressing SHP2 D61Y mutant assessed as inhibition of hyperproliferation at 10 uM after 16 hrs by [3H]thymidine incorporation assay; format: functional; details: C57Bl/6; how it was run: as §1
[11] = species on record: Mus musculus; assay: Antiproliferative activity against GM-CSF-stimulated C57/BL6 mouse low density BM-MNC assessed as inhibition of hyperproliferation at 10 uM after 16 hrs by [3H]thymidine incorporation assay; details: C57Bl/6

- pIC50 [1]: 4.80
- pIC50 [2]: 4.84
- pIC50 [3]: 4.60
- pIC50 [4]: 4.69
- pIC50 [5]: < 4.30
- pIC50 [6]: < 4.30
- pIC50 [7]: < 4.30
- inhibition [8]: inactive
SMILES: Cn1c(-c2ccccc2)c(-c2cn(CCC(=O)Nc3ccc(-c4ccccc4)cc3)nn2)c2cc(C(=O)O)c(O)cc21
- Activity [9]: Active
- Activity [10]: Active
- Activity [11]: Active
